The values that follow come from PubChem BioAssay AID720543 (The Scripps Research Institute Molecular Screening Center, 2013).

Each structure is given as a SMILES string. Screen size: about 370,000 compounds; about 2,000 (0.54%) were called active.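 The calls were made as follows: active = inhibition exceeding the mean over every tested compound plus 3 SD (cut at about 30% in these data); inactive = the rest.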 The entries come from a sample that favours actives as a whole.

Chain of (Lyso)-N-acylphosphatidylethanolamine lipase (Mus musculus) (Q8VD66 whole entry, looked up): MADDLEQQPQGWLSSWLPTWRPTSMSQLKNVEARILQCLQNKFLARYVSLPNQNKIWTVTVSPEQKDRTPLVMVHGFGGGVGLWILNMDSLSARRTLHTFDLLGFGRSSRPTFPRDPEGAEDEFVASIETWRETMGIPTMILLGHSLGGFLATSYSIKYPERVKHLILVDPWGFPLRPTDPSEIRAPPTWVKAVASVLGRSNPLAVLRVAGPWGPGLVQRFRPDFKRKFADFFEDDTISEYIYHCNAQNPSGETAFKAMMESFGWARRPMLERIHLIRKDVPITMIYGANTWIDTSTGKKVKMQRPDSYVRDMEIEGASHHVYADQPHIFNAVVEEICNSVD

In this test the target is (Lyso)-N-acylphosphatidylethanolamine lipase (Mus musculus) (UniProt Q8VD66). Description: mouse ABHD4 hydrolase activity blockers – biochemical, fluorescence polarization, primary screen (AID 720543).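 Also: 0% = plate median of compound wells and 100% = S159A mutant with DMSO.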 Conditions: purified mABHD4, FP-Rh probe fluorescence polarization; at 8.92 µM; hits give high values. Put shortly: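 Assay system: Wild-type mouse ABHD4 protein | Medium: HEPES pH 7.0 buffer, 150 mM NaCl, 0.01% Pluronic F-127 | Incubation: Enzyme–compound pre-incubation 45 min, then probe 60 min, both 25 °C | Technique: Fluorescence polarization with parallel and perpendicular emission, 525/598 nm | Evaluation: % inhibition of FP-Rh probe binding versus controls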
For `CC(NC(=O)C1CCCN(S(=O)(=O)c2ccc(-n3cnnn3)cc2)C1)c1ccc(F)cc1` (centres undefined), the inhibition was -0.78% (inactive).

With `O=c1[nH]n(-c2ccc([N+](=O)[O-])cc2)c(=O)c2ccccc12`, the inhibition is 59.3% (active).

`CC(=O)OCCN1CCCC12CCC(c1ccccc1)CC2` (centres undefined): the inhibition was 0.33% (inactive).

On to `Cc1cc(C)n2ncc(C(=O)Nc3ccc4c(c3)OCCO4)c2n1`, for which the inhibition is 1.04% (inactive).

For `COC(=O)C[C@@H]1CC[C@@H]2[C@@H](COc3ccc(NC(=O)Nc4ccc(F)c(F)c4)cc3C(=O)N2C)O1`, the inhibition is 4.06% (inactive).

On to `COC(=O)c1ccccc1-n1cc(COC(=O)NCCc2ccccc2)nn1`, for which the inhibition was 4.86% (inactive).

With `CCOC(=O)C1(S(=O)(=O)c2ccc(Cl)cc2)CCN(Cc2ccccc2)CC1`, the inhibition was -3.97% (inactive).

Consider `CCOC(=O)C1(Cc2ccccc2)CCN(Cc2cn(C(C)=O)c3ccccc23)CC1`, for which the inhibition is -1.19% (inactive).

Consider `O=c1[nH]c2ccccc2n2c(-c3ccccc3)nnc12`, for which the inhibition was 43.1% (active).

On to `O=C(c1cccnc1)N(c1cc2sc(=O)oc2c2ccccc12)S(=O)(=O)c1ccccc1`, for which the inhibition is 61.7% (active).

For the compound `Cc1[nH]nc2c1C(c1ccc(Br)cc1)NC2=O` (centres undefined), the inhibition is 7.99% (inactive).

Consider `COC(=O)[C@H](C(C)C)N(CCc1cn(Cc2ccccc2)nn1)S(=O)(=O)c1ccc(F)cc1Br`, for which the inhibition was -6.45% (inactive).

Take `O=C1NC(Nc2nc3ccccc3s2)(C(F)(F)F)C(=O)N1C1CCCCC1` (centres undefined): the inhibition is -23% (inactive).

With `CC12C(=O)N(n3cnnc3)C(=O)C1C1C=CC2C1` (centres undefined), the inhibition is -1.34% (inactive).

With `OCCNc1nc(Nc2ccc(Cl)c(Cl)c2)nc2ccccc12`, the inhibition was 39.5% (active).

Take `O=C(Nc1cc(Cl)cc(Cl)c1)OCCN1CCCC12CCC(c1ccccc1)CC2` (centres undefined): the inhibition was 2.15% (inactive).

For `CCCCN1C(=O)/C(=C2/C=CC=CN2C)SC1=S`, the inhibition is 4.21% (inactive).

With `Cc1cc(=O)n2[nH]c(-c3sccc3-n3c(C)ccc3C)cc2n1`, the inhibition was 16.4% (inactive).

As for `O=C1CCN(C(=O)Nc2ccccc2)N1`, the inhibition is 6.15% (inactive).

As for `Cc1ccc(S(=O)(=O)N(C)C)cc1NC(=O)COC(=O)C1COc2ccccc2O1` (centres undefined), the inhibition was -2.17% (inactive).

With `CCOC(=O)C1CCN(C(=O)C(C)(C)NC(=O)Nc2ccccc2Cl)CC1`, the inhibition is -3.65% (inactive).

Take `CN(C(=O)COc1ncnc2c1cnn2-c1ccccc1)C1CCCCC1`: the inhibition is -16.6% (inactive).

For the compound `O=C(CSc1nc2ccccc2s1)NN=Cc1ccc(O)cc1O`, the inhibition was 0.63% (inactive).

In the case of `COC(=O)[C@]12C[C@H](CC(=O)NCC34CC5CC(CC(C5)C3)C4)C(=O)N(Cc3ccc(Cl)cc3Cl)C1=C[C@H](COCc1ccccc1)O[C@@H]2C`, the inhibition is 2.69% (inactive).

`CCOc1ccc(Oc2c(Cl)cnn(-c3ccc(C)cc3)c2=O)cc1`: the inhibition is 5.6% (inactive).

As for `c1ccc2sc(NN=C3CCCC3)nc2c1`, the inhibition was 37.2% (active).

On to `COc1ccc(C(=O)NC(=S)N2CCCCC2c2cccnc2)cc1OC` (centres undefined), for which the inhibition is -3.67% (inactive).

`CCOC(=O)/C=C/c1ccc(C(F)(F)F)cc1S(=O)(=O)NC(C)(C)C`: the inhibition was -26.5% (inactive).

In the case of `O=C(CSc1nc2c(c(=O)[nH]1)CCCC2)N1CCCCC1`, the inhibition was 0.85% (inactive).

As for `CC(=O)Nc1ccc(NC(=O)CSC2=NS(=O)(=O)c3ccccc3N2)cc1`, the inhibition was 0.67% (inactive).

For the compound `CCOC(=O)C[C@H]1c2ccc(C(F)(F)F)cc2S(=O)(=O)N1c1ccccc1`, the inhibition was -6.24% (inactive).

As for `Cc1cccc(N2CCN(C(=O)c3ccccc3NC(=O)C3CCCCC3C(=O)O)CC2)c1` (centres undefined), the inhibition was 2.26% (inactive).

For the compound `Cc1ccc(S(=O)(=O)N2CCCC2C(=O)NCc2ccco2)cc1` (centres undefined), the inhibition is 5.4% (inactive).

As to `CC(=O)Nc1ccc(OC[C@@H](O)CN2CCC(C(O)(c3ccccc3)c3ccccc3)CC2)cc1`, the inhibition was -3.77% (inactive).

For `COc1ccc(C)cc1NC(=S)Nc1ccccc1SC`, the inhibition was -1.16% (inactive).

`Fc1ccc2nc(COCc3nc4ccc(F)cc4[nH]3)[nH]c2c1`: the inhibition is -7.17% (inactive).

For the compound `Cc1ccc(C)c(NS(=O)(=O)c2ccc(OCC(=O)NCc3cccnc3)cc2)c1`, the inhibition was -3.89% (inactive).

For the compound `COc1ccc(-c2ccccc2C2Cc3nnccc3CN2C(=O)Nc2ccccc2)cc1` (centres undefined), the inhibition is -13% (inactive).

In the case of `Clc1ccccc1CSc1nnc(-c2ccco2)c(-c2ccco2)n1`, the inhibition was 38.9% (active).

With `COc1ccc(-n2c(COc3ccccc3)nnc2SCC(=O)Nc2ccc3c(c2)OCO3)cc1`, the inhibition is -9.7% (inactive).

With `COCc1cc(N2CCN(C(=O)OC(C)(C)C)C[C@@H]2C)ccc1N1CCN(Cc2ccccc2)[C@H](C)C1`, the inhibition is -12.1% (inactive).

Regarding `CCCNC(=O)CN(Cc1ccccc1F)S(=O)(=O)c1ccc(C)cc1`, the inhibition is -5.78% (inactive).

For `O=C(COc1ccc(-c2ccccc2)cc1)NN=C1CCCC1`, the inhibition is 0.58% (inactive).

Take `CCOc1[nH]n(-c2ccc(Cl)cc2)c(=O)c1C=Nc1ccc(O)cc1`: the inhibition was 37.3% (active).

`Oc1ccc(/C=N/Nc2ccc(C(F)(F)F)cn2)cc1O`: the inhibition was 36.2% (active).

For the compound `Cc1cccc(-n2cnc(C(=O)Nc3cccnc3)c2)n1`, the inhibition is -2.09% (inactive).

Consider `CCCc1ccc(C(O)c2ncc(-c3cccc(OC)c3)[nH]2)cc1` (centres undefined), for which the inhibition was -9.64% (inactive).

Turning to `Oc1ccc2ccccc2c1N=Nc1nccs1`, the inhibition is 61.8% (active).

As for `Nn1c(SCC(=O)N2c3ccccc3Sc3ccccc32)nnc1-c1n[nH]c2c1CCC2`, the inhibition is -15.8% (inactive).

As for `Cc1nc(CNc2ncnc3ccc(-c4ccc5c(c4)OCO5)cc23)cs1`, the inhibition was -1.75% (inactive).

Take `CN1CCN(C(=O)C(=O)c2cn(CC(=O)N3CCCC3)c3ccccc23)CC1`: the inhibition is 8.39% (inactive).

As for `[O-][n+]1ccc(OCc2ccccc2)cc1`, the inhibition is 1.3% (inactive).

On to `Cc1nc2ccc(C(=O)N3CCN(C(=O)C(C)(C)C)CC3)cc2n1C1CCCC1`, for which the inhibition is -2.14% (inactive).

`Cc1nc2cc(C(F)(F)F)ccc2n1CCNc1nc(-c2cc(Cl)c(N)c(Cl)c2)cs1`: the inhibition is 5.15% (inactive).

For the compound `CCOC(=O)Cn1c2c(n(-c3ccc(F)cc3)c1=O)C=C(c1ccccc1)[C@@H](C)C(C(=O)N(C)C1CCCCC1)=C2`, the inhibition was 34.2% (active).

Turning to `O=c1cnnc(Nc2ccccc2)[nH]1`, the inhibition was 4.6% (inactive).

Regarding `Cc1cccnc1C(NC(=O)C1CCN(Cc2ccc(Cl)c(Cl)c2)CC1)c1ccc(Cl)cc1` (centres undefined), the inhibition is -1.83% (inactive).

As to `COC(=O)c1[nH]c2ccc(Br)cc2c1NC(=O)Oc1ccccc1`, the inhibition is -1.15% (inactive).

Regarding `O=C1[C@@H](c2ccccc2)[C@@H](c2ccccc2)N1c1ccccc1`, the inhibition was -3.86% (inactive).

For the compound `CCOc1ccc2nc(Nc3nc4ccc(NC(C)=O)cc4s3)sc2c1`, the inhibition is 35.1% (active).

On to `C=C1C(C(C)C)N(C)C2=NC(c3ccccc3)CC(=O)N12` (centres undefined), for which the inhibition is -4.4% (inactive).

For `CCOC(=O)[C@]12CCC=C1N(Cc1ccccc1)C(=O)[C@H](CC(=O)N1CCCC1)C2`, the inhibition was -6.55% (inactive).

With `COC(=O)[C@@]12CCCCC=C1N(CCc1ccc(Cl)cc1)C(=O)[C@H]2CC(=O)NCc1ccc(OC)c(OC)c1`, the inhibition was -1.49% (inactive).

`CC[C@@H]1Cc2cc(O)ccc2C2=C1c1ccc(O)cc1C[C@H]2CC`: the inhibition was 35.5% (active).

Take `Nc1nc2c(ncn2[C@@H]2O[C@H](C(=O)N[C@@H](Cc3ccccc3)C(=O)NCc3ccccc3)[C@@H](O)[C@H]2O)c(=O)[nH]1`: the inhibition is 1.72% (inactive).

For the compound `Cc1ccc(S(=O)(=O)N2CCOCC2)cc1NC(=O)c1ccncc1`, the inhibition is -3.76% (inactive).

Take `CN(C)[C@@H]1C(=O)C(C(N)=O)=C(O)[C@@]2(O)C(=O)C3=C(O)c4c(O)ccc(Cl)c4[C@@H](O)[C@H]3C[C@@H]12`: the inhibition is 55.1% (active).

For the compound `O=C(NNC(=S)Nc1ccccc1)c1cccc(S(=O)(=O)N2CCOCC2)c1`, the inhibition is 1.73% (inactive).

For `Cc1ccc(S(=O)(=O)N2CCC(C(=O)N[C@@H](C)C(=O)NCc3ccco3)CC2)cc1`, the inhibition is -2.84% (inactive).

Consider `O=C(Nn1c(SCc2ccc([N+](=O)[O-])cc2)nc2ccccc2c1=O)c1ccc(F)cc1`, for which the inhibition was -52.4% (inactive).

Consider `CC(=O)N1N=C(c2ccncc2)OC1(Cc1ccccc1)Cc1ccccc1`, for which the inhibition is -3.49% (inactive).

For `O=C(NCc1cccs1)C1CCCN(S(=O)(=O)c2ccc([N+](=O)[O-])cc2)C1` (centres undefined), the inhibition was 4.68% (inactive).

`COCCNC(=O)c1cc2c(Br)ccc(Br)c2nc1N`: the inhibition was -4.62% (inactive).

As to `COC(=O)c1cc2c(c3c4cc(F)ccc4n(S(=O)(=O)c4ccccc4)c13)C(=O)N(Cc1ccccc1OC)C2`, the inhibition was -11.3% (inactive).
